ChEMBL document CHEMBL2157941, “Synthesis and characterization of some new quinoline based derivatives endowed with broad spectrum antimicrobial potency” (2012)
≈ marks a conversion by molar mass, not a printed value.

Tests used:
Assay type in all cases: functional
Pseudomonas aeruginosa = test: Antibacterial activity against Pseudomonas aeruginosa MTCC 1688 after 24 hrs by serial broth dilution method; details: MTCC 1688, 24 h
Procedure, shortened: (§1)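 Read-out was the individual minimum inhibitory concentration for each bacterial or fungal strain.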

Staphylococcus aureus = test: Antibacterial activity against Staphylococcus aureus MTCC 96 after 24 hrs by serial broth dilution method; details: MTCC 96, 24 h; procedure, shortened: as §1
Streptococcus pyogenes = test: Antibacterial activity against Streptococcus pyogenes MTCC 442 after 24 hrs by serial broth dilution method; details: MTCC 442, 24 h; procedure, shortened: as §1
Candida albicans = test: Antifungal activity against Candida albicans MTCC 227 after 48 hrs by serial broth dilution method; details: MTCC 227, 48 h; procedure, shortened: as §1
Aspergillus niger = test: Antifungal activity against Aspergillus niger MTCC 282 after 48 hrs by serial broth dilution method; details: MTCC 282, 48 h; procedure, shortened: as §1
Escherichia coli = test: Antibacterial activity against Escherichia coli MTCC 443 after 24 hrs by serial broth dilution method; details: MTCC 443, 24 h; procedure, shortened: as §1
Aspergillus clavatus = test: Antifungal activity against Aspergillus clavatus MTCC 1323 after 48 hrs by serial broth dilution method; details: MTCC 1323, 48 h; procedure, shortened: as §1

| Compound | MIC (Pseudomonas aeruginosa) [µg/mL] | MIC (Staphylococcus aureus) [µg/mL] | MIC (Streptococcus pyogenes) [µg/mL] | MIC (Candida albicans) [µg/mL] | MIC (Aspergillus niger) [µg/mL] | MIC (Escherichia coli) [µg/mL] | MIC (Aspergillus clavatus) [µg/mL] |
| --- | --- | --- | --- | --- | --- | --- | --- |
| O=C1CSC(N2N=C(c3ccc([N+](=O)[O-])cc3)CC2c2cc3cc(F)ccc3nc2Cl)=N1 (centres undefined) | 100 (≈ 213 µM) | 250 (≈ 532 µM) | 50 (≈ 106 µM) | 250 (≈ 532 µM) | 100 (≈ 213 µM) | 50 (≈ 106 µM) | 100 (≈ 213 µM) |
| COC1=CC(=O)C[C@@H](C)[C@]12Oc1c(Cl)c(OC)cc(OC)c1C2=O [GRISEOFULVIN] | – | – | – | 500 (≈ 1420 µM) | 100 (≈ 283 µM) | – | 100 (≈ 283 µM) |
| O=C(O)c1cn(C2CC2)c2cc(N3CCNCC3)c(F)cc2c1=O [CIPROFLOXACIN] | – | 50 (≈ 151 µM) | 50 (≈ 151 µM) | – | – | 25 (≈ 75.4 µM) | – |
| O=C1CSC(N2N=C(c3cccc([N+](=O)[O-])c3)CC2c2cc3cc(F)ccc3nc2Cl)=N1 (centres undefined) | 500 (≈ 1060 µM) | 1000 (≈ 2130 µM) | 500 (≈ 1060 µM) | 500 (≈ 1060 µM) | 100 (≈ 213 µM) | 250 (≈ 532 µM) | 50 (≈ 106 µM) |
| O=C1CSC(N2N=C(c3ccccc3Cl)CC2c2cc3cc(F)ccc3nc2Cl)=N1 (centres undefined) | 100 (≈ 218 µM) | 250 (≈ 544 µM) | 50 (≈ 109 µM) | 500 (≈ 1090 µM) | 100 (≈ 218 µM) | 50 (≈ 109 µM) | 50 (≈ 109 µM) |
| O=C1CSC(N2N=C(c3ccccc3O)CC2c2cc3cc(F)ccc3nc2Cl)=N1 (centres undefined) | 500 (≈ 1130 µM) | 1000 (≈ 2270 µM) | 500 (≈ 1130 µM) | 1000 (≈ 2270 µM) | 1000 (≈ 2270 µM) | 250 (≈ 567 µM) | 1000 (≈ 2270 µM) |
| O=C1CSC(N2N=C(c3ccc(Cl)cc3)CC2c2cc3cc(F)ccc3nc2Cl)=N1 (centres undefined) | 250 (≈ 544 µM) | 50 (≈ 109 µM) | 50 (≈ 109 µM) | 500 (≈ 1090 µM) | 50 (≈ 109 µM) | 500 (≈ 1090 µM) | 100 (≈ 218 µM) |
| COc1ccc(C2=NN(C3=NC(=O)CS3)C(c3cc4cc(F)ccc4nc3Cl)C2)cc1 (centres undefined) | 1000 (≈ 2200 µM) | 500 (≈ 1100 µM) | 1000 (≈ 2200 µM) | 1000 (≈ 2200 µM) | 500 (≈ 1100 µM) | 1000 (≈ 2200 µM) | 500 (≈ 1100 µM) |
| O=C1CSC(N2N=C(c3ccc(O)cc3)CC2c2cc3cc(F)ccc3nc2Cl)=N1 (centres undefined) | 250 (≈ 567 µM) | 500 (≈ 1130 µM) | 250 (≈ 567 µM) | 1000 (≈ 2270 µM) | 500 (≈ 1130 µM) | 500 (≈ 1130 µM) | 1000 (≈ 2270 µM) |
| O=C1CSC(N2N=C(c3ccc(F)cc3)CC2c2cc3cc(F)ccc3nc2Cl)=N1 (centres undefined) | 50 (≈ 113 µM) | 100 (≈ 226 µM) | 25 (≈ 56.4 µM) | 1000 (≈ 2260 µM) | 250 (≈ 564 µM) | 50 (≈ 113 µM) | 100 (≈ 226 µM) |
| O=C1CSC(N2N=C(c3ccccc3[N+](=O)[O-])CC2c2cc3cc(F)ccc3nc2Cl)=N1 (centres undefined) | 12.5 (≈ 26.6 µM) | 100 (≈ 213 µM) | 25 (≈ 53.2 µM) | 100 (≈ 213 µM) | 25 (≈ 53.2 µM) | 25 (≈ 53.2 µM) | 12.5 (≈ 26.6 µM) |
| O=C1CSC(N2N=C(c3ccccc3)CC2c2cc3cc(F)ccc3nc2Cl)=N1 (centres undefined) | 250 (≈ 588 µM) | 500 (≈ 1180 µM) | 1000 (≈ 2350 µM) | 1000 (≈ 2350 µM) | 1000 (≈ 2350 µM) | 500 (≈ 1180 µM) | 500 (≈ 1180 µM) |
| O=C(CN1CCOCC1)Nc1nc(-c2ccc([N+](=O)[O-])cc2)cc(-c2cc3cc(F)ccc3nc2Cl)n1 | 50 (≈ 95.6 µM) | 100 (≈ 191 µM) | 100 (≈ 191 µM) | 100 (≈ 191 µM) | 100 (≈ 191 µM) | 25 (≈ 47.8 µM) | 50 (≈ 95.6 µM) |
| O=C1CSC(N2N=C(c3ccccc3F)CC2c2cc3cc(F)ccc3nc2Cl)=N1 (centres undefined) | 50 (≈ 113 µM) | 100 (≈ 226 µM) | 100 (≈ 226 µM) | 250 (≈ 564 µM) | 50 (≈ 113 µM) | 25 (≈ 56.4 µM) | 500 (≈ 1130 µM) |
| O=C1CSC(N2N=C(c3cccc(F)c3)CC2c2cc3cc(F)ccc3nc2Cl)=N1 (centres undefined) | 250 (≈ 564 µM) | 500 (≈ 1130 µM) | 500 (≈ 1130 µM) | 100 (≈ 226 µM) | 500 (≈ 1130 µM) | 500 (≈ 1130 µM) | 500 (≈ 1130 µM) |

Now from value to molecule:

| MIC (Pseudomonas aeruginosa) [µg/mL] | MIC (Staphylococcus aureus) [µg/mL] | MIC (Streptococcus pyogenes) [µg/mL] | MIC (Candida albicans) [µg/mL] | MIC (Aspergillus niger) [µg/mL] | MIC (Escherichia coli) [µg/mL] | MIC (Aspergillus clavatus) [µg/mL] | Compound |
| --- | --- | --- | --- | --- | --- | --- | --- |
| 100 (≈ 191 µM) | 250 (≈ 478 µM) | 100 (≈ 191 µM) | 250 (≈ 478 µM) | 100 (≈ 191 µM) | 250 (≈ 478 µM) | 500 (≈ 956 µM) | O=C(CN1CCOCC1)Nc1nc(-c2cccc([N+](=O)[O-])c2)cc(-c2cc3cc(F)ccc3nc2Cl)n1 |
| 250 (≈ 492 µM) | 500 (≈ 984 µM) | 250 (≈ 492 µM) | 1000 (≈ 1970 µM) | 250 (≈ 492 µM) | 500 (≈ 984 µM) | 500 (≈ 984 µM) | COc1ccc(-c2cc(-c3cc4cc(F)ccc4nc3Cl)nc(NC(=O)CN3CCOCC3)n2)cc1 |
| 100 (≈ 195 µM) | 100 (≈ 195 µM) | 100 (≈ 195 µM) | 500 (≈ 976 µM) | 100 (≈ 195 µM) | 50 (≈ 97.6 µM) | 100 (≈ 195 µM) | O=C(CN1CCOCC1)Nc1nc(-c2ccccc2Cl)cc(-c2cc3cc(F)ccc3nc2Cl)n1 |
| 25 (≈ 50.4 µM) | 50 (≈ 101 µM) | 50 (≈ 101 µM) | 100 (≈ 202 µM) | 50 (≈ 101 µM) | 12.5 (≈ 25.2 µM) | 25 (≈ 50.4 µM) | O=C(CN1CCOCC1)Nc1nc(-c2ccccc2F)cc(-c2cc3cc(F)ccc3nc2Cl)n1 |
| 500 (≈ 1010 µM) | 500 (≈ 1010 µM) | 500 (≈ 1010 µM) | 1000 (≈ 2020 µM) | 250 (≈ 506 µM) | 1000 (≈ 2020 µM) | 500 (≈ 1010 µM) | O=C(CN1CCOCC1)Nc1nc(-c2ccccc2O)cc(-c2cc3cc(F)ccc3nc2Cl)n1 |
| 500 (≈ 1050 µM) | 500 (≈ 1050 µM) | 250 (≈ 523 µM) | 1000 (≈ 2090 µM) | 500 (≈ 1050 µM) | 250 (≈ 523 µM) | 250 (≈ 523 µM) | O=C(CN1CCOCC1)Nc1nc(-c2ccccc2)cc(-c2cc3cc(F)ccc3nc2Cl)n1 |
| 50 (≈ 97.6 µM) | 250 (≈ 488 µM) | 100 (≈ 195 µM) | 250 (≈ 488 µM) | 100 (≈ 195 µM) | 100 (≈ 195 µM) | 100 (≈ 195 µM) | O=C(CN1CCOCC1)Nc1nc(-c2ccc(Cl)cc2)cc(-c2cc3cc(F)ccc3nc2Cl)n1 |
| 1000 (≈ 2020 µM) | 1000 (≈ 2020 µM) | 1000 (≈ 2020 µM) | 500 (≈ 1010 µM) | 500 (≈ 1010 µM) | 500 (≈ 1010 µM) | 1000 (≈ 2020 µM) | O=C(CN1CCOCC1)Nc1nc(-c2ccc(O)cc2)cc(-c2cc3cc(F)ccc3nc2Cl)n1 |
| 100 (≈ 191 µM) | 50 (≈ 95.6 µM) | 50 (≈ 95.6 µM) | 100 (≈ 191 µM) | 50 (≈ 95.6 µM) | 100 (≈ 191 µM) | 100 (≈ 191 µM) | O=C(CN1CCOCC1)Nc1nc(-c2ccccc2[N+](=O)[O-])cc(-c2cc3cc(F)ccc3nc2Cl)n1 |
| 100 (≈ 202 µM) | 250 (≈ 504 µM) | 250 (≈ 504 µM) | 250 (≈ 504 µM) | 250 (≈ 504 µM) | 100 (≈ 202 µM) | 250 (≈ 504 µM) | O=C(CN1CCOCC1)Nc1nc(-c2cccc(F)c2)cc(-c2cc3cc(F)ccc3nc2Cl)n1 |
| 50 (≈ 101 µM) | 100 (≈ 202 µM) | 100 (≈ 202 µM) | 100 (≈ 202 µM) | 100 (≈ 202 µM) | 50 (≈ 101 µM) | 100 (≈ 202 µM) | O=C(CN1CCOCC1)Nc1nc(-c2ccc(F)cc2)cc(-c2cc3cc(F)ccc3nc2Cl)n1 |
